HNF4A DNA FP: change in binding of human HNF4 alpha to DNA; activity change, % at 10 µM; 0.3% of 360,000 active; AID 1224865; HNF4a-FITC DNA binding, fluorescence polarization, 1 h; P41235; in the data active = activity change above about 30%, passing the limit was not always enough
H9c2 protect: modulators protecting cardiomyocytes from myocardial damage. H9c2 cardiomyocytes, H2O2 injury protection, ATPLite, 2 h. protection from H2O2 cell death, % at 20 µM. 0.63% of 360,000 active. AID 588492;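 active = compounds giving at least 50% protection of heart cells from peroxide-induced death in the single-dose screen, raw or plate-pattern-corrected value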;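 also: 0% = DMSO wells with peroxide and 100% = DMSO wells without peroxide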
SENP1 FRET inh: blocks the human SENP1 SUMO protease catalytic domain; AID 624204; recombinant SENP1 catalytic domain, CyPet-SUMO1-YPet FRET cleavage; inhibition, % at 10 µM; 0.21% of 360,000 active;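 active = inhibition at least 30% at 10 µM, raw YFP signal under a set limit, fluorescence ratio 0.5 to 1.5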;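 also: 0% = enzyme with DMSO and 100% = no enzyme wells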
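Material – human SENP1 catalytic domain · Input – SENP1 enzyme, 20 pM final · Compound dosing – single concentration of 10 µM compound, 0.5% DMSO final · Timing – enzyme reaction for 50 min at room temperature, dark · Measured by – FRET fluorescence in CFP and YFP emission channels · Control set – no-enzyme wells low, DMSO-plus-enzyme wells high control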
Granule exo inh: blocks lytic granule exocytosis; TALL-104 LAMP-1 surface exposure, flow cytometry; cells stimulated with thapsigargin and PMA; inhibition, % at 10 µM; 0.66% of 360,000 active;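 active = inhibition above about 55%, limit read from the data; inconclusive = no clear call, values can overlap the other calls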
Pemphigus Ab inh: blocks pemphigus antibody binding to human desmoglein-3. P32926. DSG3-coupled beads, scFv-anti-DSG3-GFP binding, flow cytometry; hits give low values. binding (percent of control), % at 10 µM. 0.48% of 310,000 active. AID 588358;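 active = binding more than 3 SD below its plate's average and above zero; inconclusive = below that plate limit but binding exactly zero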;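 also: hits lower antibody fragment binding to DSG3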
Myeloid diff MLP: myeloid differentiation induction | ER-HoxA9 myeloid progenitors, lysozyme-GFP differentiation, flow cytometry | calls only at 10 µM | 1% of 360,000 active;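 active = normalized GFP-positive differentiation at or above the plate's own cutoff, the solvent-only control mean plus 3 SD; inconclusive = no clear call, values can overlap the other calls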;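 also: cells exposed to compound for four days before flow analysis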
SENP1 inh conf: SENP1 (human) inhibition, single concentration confirmation; recombinant SENP1, CyPet-SUMO1-YPet FRET cleavage; inhibition, % at 10 µM; shares compounds with SENP1 FRET inh; 34% of 520 active; in the data active = inhibition mostly above about 35%, no sharp cut-off; inactive = mostly below about 32%;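 also: 0% = enzyme with DMSO and 100% = no enzyme control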
SENP1 kin conf: SENP1 (human) inhibition, kinetic confirmation; shares compounds with SENP1 FRET inh; recombinant SENP1, CyPet-SUMO1-YPet FRET kinetic cleavage; inhibition, % at 10 µM; 26% of 520 active; AID 651690; in the data active = inhibition mostly above about 32%, no sharp cut-off; inactive = mostly below about 29%;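 also: 0% = DMSO with enzyme and 100% = no enzyme substrate only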
Myeloid diff: promotes myeloid progenitor differentiation; shares compounds with Myeloid diff MLP; ER-HoxA9 myeloid progenitors, GFP/Mac1 double-positive flow; calls only; 2% of 2,300 active; AID 651706;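 active = share of green or green-and-red cells above 9 and 9% in run 1 or 4 and 3% in run 2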
GFP autofluor: flagged as fluorescent in myeloid differentiation counter-screen. shares compounds with Myeloid diff MLP. ER-HoxA9 myeloid progenitors, no estrogen, GFP autofluorescence flow cytometry; vehicle wells 0%, positive control 100%. fluorescence response, % (concentration not given with the values). 7.4% of 2,300 active;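 active = over 5% cells positive for green fluorescent reporter, or over 2% positive for both it and APC stain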;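 also: range taken on the double positive population between DMSO and positive control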
* = called active by the depositor; i = inactive; ? = inconclusive; · = no result shown; + = active, no number. This is a sample that favours compounds with a hit; in the whole collection about 3% have one here.

SMILES	HNF4A DNA FP	H9c2 protect	SENP1 FRET inh	Granule exo inh	Pemphigus Ab inh	Myeloid diff MLP	SENP1 inh conf	SENP1 kin conf	others
CCOC(=O)c1ccc2c(c1)n(CC)c(/C=C/Nc1ccccc1)[n+]2CC	2	-8	-30	0	105	i	·	·
Oc1ccccc1NCC(O)Cn1ccc2ccccc21 (centres undefined)	16	-19	37*	-2	115	i	5	1
C[C@H](CO)N1C[C@H](C)[C@H](CN(C)C(=O)c2ccccc2)Oc2cc(Br)ccc2S1(=O)=O	10	3	2	-3	111	i	·	·
Cc1cccc(-n2c(SCc3cc(=O)n4ccsc4n3)nc3ccccc32)c1	-4	46	31*	4	·	i	40*	28
CC(=O)C1=C(C)N=c2s/c(=C/c3ccc4c(c3)OCO4)c(=O)n2C1c1ccc(N(C)C)cc1 (centres undefined)	78*	0	65*	-3	92	+	32	18	Myeloid diff=i;GFP autofluor=22*
O=C1c2cc(CO)cc(O)c2C(=O)c2c(O[C@@H]3OC(CO)[C@@H](O)[C@@H](O)[C@@H]3O)cccc21 (some centres undefined)	0	7	43*	-8	84	i	45*	30
O=C(COC(=O)CCc1ccccc1)NCc1ccc2c(c1)OCO2	1	1	32*	-2	94	i	-4	0
CN(c1ccccc1)S(=O)(=O)c1ccc(C(=O)NCc2ccc(F)cc2)cc1	2	-2	1	1	101	i	·	·
C(=N\NC1=Nc2cccc3cccc1c23)/c1ccccc1	26	-15	-20	2	137	i	·	·
COc1cccc(Nc2nc(N)c([N+](=O)[O-])c(N3CCOCC3)n2)c1	-4	18	2	4	112	i	·	·
COc1cc(C(C)=O)ccc1OCC(O)CN1CCN(c2ccc(C)c(C)c2)CC1 (centres undefined)	-5	-2	-1	1	95	i	·	·
O=C1C=C(O)c2cccc3cccc1c23	-18	6	45*	-12	96	i	66*	42*
CCN(CC)CCN(C(=O)c1ccc(N2C(=O)CCC2=O)cc1)c1nc2cc3c(cc2s1)OCCO3	5	10	0	6	98	+	·	·	Myeloid diff=i;GFP autofluor=0
CSc1nc(C)cc(C)c1C#N	-1	5	2	1	98	+	·	·	Myeloid diff=i;GFP autofluor=0
COc1ccc(NC(=O)c2cccc3c(-c4cnn(C)c4)coc23)cc1	-3	44	0	-5	·	i	·	·
COc1ccc(C)cc1NC(=O)CSc1ccc(-c2ccccn2)nn1	0	47	-1	-1	·	i	·	·
N#C/C(=C\c1ccc(/C=C(/C#N)c2nn(CCO)c(N)c2C#N)cc1)c1nn(CCO)c(N)c1C#N	3	0	38*	11	86*	i	33	27	Myeloid diff=i;GFP autofluor=1
CC(C)C(=O)N(Cc1ccccc1)S(=O)(=O)c1ccc2c(c1)oc(=O)n2C	11	-2	43*	-6	124	i	16	13
C=CCNC(=O)c1ccccc1NC(=O)C1CC(=O)N(C(C)C)C1 (centres undefined)	3	-8	0	-4	108	i	·	·
CC1CCN(CCCNC(=O)c2cc3c(s2)-c2ccccc2OC3)CC1	2	6	-8	8	112	i	·	·
CC(C)C(=O)Nc1cccc(S(=O)(=O)c2cccc(NC(=O)C(C)C)c2)c1	1	-25	3	0	106	i	·	·	Myeloid diff=i;GFP autofluor=0
COc1ccc(OC)c(NC(=O)CSc2nnc(CNC(=O)c3cccs3)o2)c1	2	-1	1	-5	101	i	·	·
O=C(CCS(=O)(=O)c1ccc(Cl)cc1)Nc1nnc(-c2ccco2)o1	-1	9	0	-6	99	+	·	·	Myeloid diff=i;GFP autofluor=0
C=CCC(C(=O)OC)(C(=O)OC)c1ccccc1[N+](=O)[O-]	-3	-4	1	-2	102	i	·	·
Cc1c(NN=C(C#N)C#N)c(=O)n(-c2ccccc2)n1C	-3	1	46*	-1	101	i	14	18
SMILES	HNF4A DNA FP	H9c2 protect	SENP1 FRET inh	Granule exo inh	Pemphigus Ab inh	Myeloid diff MLP	SENP1 inh conf	SENP1 kin conf	others
CN(C)CCNc1ncnc2c1ncn2[C@H]1CN(Cc2cccnc2)C[C@@H](CO)O1	0	0	3	-11	·	i	·	·
COc1cc(/C=C/c2onc(C)c2[N+](=O)[O-])cc(OC)c1OC	1	6	49*	0	107	i	9	10
COc1ccc(-c2nc3ncccn3c2Nc2ccc3c(c2)OCCO3)cc1	-2	14	32*	-3	103	i	-11	7
Cc1ccc(S(=O)(=O)N2CCN(S(C)(=O)=O)C2C)cc1 (centres undefined)	1	-3	1	2	105	i	·	·
CCOC(=O)c1cnc(SCc2nc(N)nc(Nc3ccc(C)cc3)n2)nc1N	3	-20	-1	0	104	i	·	·	Myeloid diff=i;GFP autofluor=0
CC1(C)CC(=O)C(N=Nc2ccc(-c3ccccc3)cc2)=C(O)C1	33	-8	63*	2	100	i	17	5
COC(=O)c1cccc(C#CC(NP(=O)(c2ccccc2)c2ccccc2)c2ccccc2)c1 (centres undefined)	-3	3	-1	3	107	i	·	·	Myeloid diff=i;GFP autofluor=0
Cc1cc(C(=O)NCc2ccccc2F)c2ccccc2n1	2	-3	43*	0	·	i	51*	41*
CCCCn1c(N)c(N(CC(C)C)C(=O)C2CC(=O)N(Cc3ccco3)C2)c(=O)[nH]c1=O (centres undefined)	2	-6	-3	2	100	i	·	·
CC(C(=O)c1ccc(Br)cc1)[n+]1cccc2ccccc21 (centres undefined)	3	-16	52*	15	293	+	18	22
COc1ccc2nc3ccccc3nc2c1NC(=O)c1ccc(Br)cc1	-7	4	92*	-5	116	+	105*	60*	Myeloid diff=i;GFP autofluor=5.4*
CN(Cc1ccccc1)CC1CCCN(CCc2ccccc2F)C1 (centres undefined)	3	10	0	54	112	i	·	·
CC(C)(C)N=Cc1c(O)ccc2oc3c(c12)CCCC3	-68	73*	31*	23	94	i	4	0
Clc1cccc(Nc2nc(N3CCOCC3)nc(N3CCOCC3)n2)c1	3	-4	1	-9	47*	i	·	·	Myeloid diff=i;GFP autofluor=0

Screening data deposited in PubChem by several laboratories.
